Source: ChEMBL document CHEMBL1153304, “2,4-Diaminopyridine delta-opioid receptor agonists and their associated hERG pharmacology” (Bioorg Med Chem Lett, 2009)
Active and inactive are the calls of the source. No cut-off for these calls is given here.

What was measured:
[1] = target: T1, Delta-type opioid receptor (Homo sapiens, UniProt P41143); assay: Agonist activity at delta opioid receptor expressed in CHO cells assessed as inhibition of forskolin-stimulated cAMP production by ALPHAscreen assay; format: functional, cell-based
T1 sequence (P41143 whole entry): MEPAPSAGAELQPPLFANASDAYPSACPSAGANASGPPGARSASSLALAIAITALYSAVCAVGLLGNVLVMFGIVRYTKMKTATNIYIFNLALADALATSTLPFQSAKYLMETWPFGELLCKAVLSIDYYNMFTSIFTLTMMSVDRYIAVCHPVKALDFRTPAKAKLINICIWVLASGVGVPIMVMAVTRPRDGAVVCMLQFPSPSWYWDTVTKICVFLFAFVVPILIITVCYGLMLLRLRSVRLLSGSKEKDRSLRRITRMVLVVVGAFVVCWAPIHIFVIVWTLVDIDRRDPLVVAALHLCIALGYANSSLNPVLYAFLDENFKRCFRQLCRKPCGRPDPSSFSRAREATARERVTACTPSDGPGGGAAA
How it was run: (§1)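 CHO cells stably expressing a Flp-In delta opioid receptor construct, grown in DMEM/F12 with 2 mM L-glutamine, 500 µg/ml hygromycin and 10% heat-inactivated FBS. Cells resuspended at 8000 cells/well in HEPES pH 7.4/HBSS buffer with 0.1% BSA, 10 mM MgCl2 and 0.5 mM IBMX. Forskolin 20 µM final, 30 min. cAMP read by ALPHAscreen with biotin-cAMP competition after overnight incubation. EC50 from percentage agonist activity.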

[2] = Metabolic stability in human liver microsomes assessed as intrinsic clearance; format: ADME, Microsome
[3] = target: Voltage-gated inwardly rectifying potassium channel KCNH2 (Homo sapiens, UniProt Q12809); assay: Inhibition of human ERG
Sequence of Voltage-gated inwardly rectifying potassium channel KCNH2 (Q12809 whole entry): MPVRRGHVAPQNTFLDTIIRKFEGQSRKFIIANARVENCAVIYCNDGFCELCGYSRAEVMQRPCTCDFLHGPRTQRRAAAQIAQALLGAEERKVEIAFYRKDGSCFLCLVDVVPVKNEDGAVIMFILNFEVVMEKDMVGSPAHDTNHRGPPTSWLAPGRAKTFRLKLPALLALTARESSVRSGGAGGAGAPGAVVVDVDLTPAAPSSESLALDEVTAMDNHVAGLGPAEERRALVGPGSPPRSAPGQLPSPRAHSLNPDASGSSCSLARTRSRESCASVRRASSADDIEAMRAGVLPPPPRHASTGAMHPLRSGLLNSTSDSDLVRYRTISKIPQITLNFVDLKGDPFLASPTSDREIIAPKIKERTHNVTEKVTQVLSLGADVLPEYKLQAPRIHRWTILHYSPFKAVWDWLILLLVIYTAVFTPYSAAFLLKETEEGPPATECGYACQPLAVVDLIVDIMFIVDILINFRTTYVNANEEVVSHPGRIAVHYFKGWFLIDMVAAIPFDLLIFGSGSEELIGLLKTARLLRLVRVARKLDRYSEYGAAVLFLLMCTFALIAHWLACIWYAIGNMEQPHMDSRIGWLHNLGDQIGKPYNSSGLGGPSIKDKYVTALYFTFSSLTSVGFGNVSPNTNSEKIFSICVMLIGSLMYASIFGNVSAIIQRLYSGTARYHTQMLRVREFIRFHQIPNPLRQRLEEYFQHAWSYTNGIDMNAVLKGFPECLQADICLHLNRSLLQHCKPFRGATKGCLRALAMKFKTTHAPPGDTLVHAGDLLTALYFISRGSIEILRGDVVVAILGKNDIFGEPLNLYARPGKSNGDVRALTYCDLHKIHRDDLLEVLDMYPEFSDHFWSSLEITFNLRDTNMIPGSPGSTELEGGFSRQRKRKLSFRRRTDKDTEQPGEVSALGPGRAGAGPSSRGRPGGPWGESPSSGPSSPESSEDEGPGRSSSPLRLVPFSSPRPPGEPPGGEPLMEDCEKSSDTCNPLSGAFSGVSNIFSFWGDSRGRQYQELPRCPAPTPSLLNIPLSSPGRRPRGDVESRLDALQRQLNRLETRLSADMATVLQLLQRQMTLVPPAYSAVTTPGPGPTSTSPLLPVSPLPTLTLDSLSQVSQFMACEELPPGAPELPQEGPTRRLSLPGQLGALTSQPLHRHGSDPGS

[4] = Selectivity for human recombinant DOR over mu opioid receptor
[5] = target: T1, Delta-type opioid receptor; assay: Agonist activity at human recombinant delta opioid receptor expressed in CHO cells assessed as inhibition of forskolin-stimulated cAMP production by ALPHAscreen assay relative to BW373U86; format: functional, cell-based; how it was run: as §1
Mu-type opioid receptor = Mu-type opioid receptor (Homo sapiens, UniProt P35372); assay: Agonist activity at mu opioid receptor; format: functional
Sequence of Mu-type opioid receptor (P35372 whole entry): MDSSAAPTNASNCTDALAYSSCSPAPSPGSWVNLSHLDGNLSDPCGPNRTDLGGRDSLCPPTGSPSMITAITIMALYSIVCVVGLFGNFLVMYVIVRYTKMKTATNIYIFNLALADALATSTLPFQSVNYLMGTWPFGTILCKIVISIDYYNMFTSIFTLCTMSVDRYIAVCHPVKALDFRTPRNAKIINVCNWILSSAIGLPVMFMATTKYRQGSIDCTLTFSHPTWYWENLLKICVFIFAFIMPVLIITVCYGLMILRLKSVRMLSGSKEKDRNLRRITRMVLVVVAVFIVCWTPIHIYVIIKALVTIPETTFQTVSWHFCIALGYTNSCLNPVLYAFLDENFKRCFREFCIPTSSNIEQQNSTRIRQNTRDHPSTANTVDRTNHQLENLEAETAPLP

Rattus norvegicus = organism: Rattus norvegicus; assay: Inhibition of neuropathic pain in rat electromyography model; format: functional
How it was run: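 Rat electromyography (EMG) pain model. Agonist given by infusion protocol (bolus + continuous infusion) at 76 µg/kg + 72 µg/kg/hr, 240 µg/kg + 290 µg/kg/hr, or 660 µg/kg + 920 µg/kg/hr to reach target plasma levels. Mean free plasma concentration measured at each dose. Read-out: EMG response inhibition relative to control animals.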

Canis familiaris = organism: Canis familiaris; assay: Effect on QTC prolongation in Beagle dog at 291 nM free plasma concentration; format: functional, organism-based; settings: Canis lupus familiaris
Clearance in rat = settings: in vivo

EC50 [1] [nM] | microsomal CLint [2] [µL/min/mg] | fold change (FC) [4] | Compound | Ki [3] [nM] | further results
60 | 14 | 50 | Nc1ccnc(N2CCC(NC(=O)c3ccccn3)(c3ccccc3)CC2)c1 | 548 | –
– | 19 | – | Nc1ccnc(N2CCC(n3c(=O)n(-c4ccccc4)c4cccnc43)CC2)c1 | 903 | –
– | 13 | – | Nc1ccnc(N2CCC(n3c(=O)n(CC4CC4)c4cccnc43)CC2)c1 | 746 | –
59 | 69 | 50 | COc1ccc(C(=O)NC2(c3ccccc3)CCN(c3cc(N)ccn3)CC2)cc1Cl | 343 | –
263 | < 7 | 50 | CC(=O)C1(c2ccccc2)CCN(c2cc(N)ccn2)CC1 | – | Emax [5]: 100%; EC50 (Mu-type opioid receptor): > 10000 nM
13 | 46 | 50 | Nc1ccnc(N2CCC(C(=O)N3CCc4ccccc4C3)(c3ccccc3)CC2)c1 | – | –
14 | 43 | 50 | COc1ccc(C(=O)NC2(c3ccccc3)CCN(c3cc(N)ccn3)CC2)c(OC)c1 | – | –
24 | 62 | 17 | CCOC(=O)N1CCN(C(=O)C2(c3ccccc3)CCN(c3cc(N)ccn3)CC2)CC1 | – | –
171 | 13 | 50 | Nc1ccnc(N2CCC(NC(=O)[C@@H]3CCCO3)(c3ccccc3)CC2)c1 | – | –
59 | 10 | 50 | Nc1ccnc(N2CCC3(CC2)OC(c2ccccc2)c2ccccc23)c1 (stereo unspecified) | 18 | –
– | 20 | – | Nc1ccnc(N2CCC(n3c(=O)n(Cc4ccccc4)c4cccnc43)CC2)c1 | – | –
12 | 13 | 50 | CCN(CC)C(=O)[C@H]1OC2(CCN(c3cc(N)ccn3)CC2)c2ccccc21 | > 10000 | –
846 | – | 2 | COc1cccc(C2(C)CN(c3cc(N)ccn3)C2)c1 | 1840 | –
308 | – | 50 | Nc1ccnc(N2CCC3(CC2)OCc2ccccc23)c1 | – | –
17 | 40 | 50 | COc1ccc(CNC(=O)C2(c3ccccc3)CCN(c3cc(N)ccn3)CC2)cc1 | – | –
5 | 22 | – | Nc1ccnc(N2CCC(C(=O)Nc3ccc4ccccc4n3)(c3ccccc3)CC2)c1 | – | –
– | 23 | – | COc1ccc(-n2c(=O)n(C3CCN(c4cc(N)ccn4)CC3)c3ncccc32)cc1 | 865 | –

Compound | EC50 [1] [nM] | microsomal CLint [2] [µL/min/mg] | fold change (FC) [4] | Ki [3] [nM] | further results
COc1ccc(C(=O)N(c2cc(C)ccn2)C2CCN(c3cc(N)ccn3)CC2)cc1 | – | 12 | – | – | –
Nc1ccnc(N2CCC(N(C(=O)C3CCCCC3)c3ccccn3)CC2)c1 | – | 80 | – | – | –
CN(C)C(=O)[C@H]1CC2(CCN(c3cc(N)ccn3)CC2)c2ccccc21 | 27 | < 7 | 50 | – | inhibition (INH) (Rattus norvegicus): 60%; Activity (Canis familiaris): Active; clearance (Clearance in rat): > 70 mL/min/kg
COc1cccc(C(=O)N(c2ccccn2)C2CCN(c3cc(N)ccn3)CC2)c1 | – | 17 | – | 9690 | –
Nc1ccnc(N2CCC(N(C(=O)C3CC3)c3ccccn3)CC2)c1 | – | < 7 | – | – | –
